# Source: ChEMBL document CHEMBL4477226, “Reduction Sensitive Lipid Conjugates of Tenofovir: Synthesis, Stability, and Antiviral Activity” (J Med Chem, 2016)
# Structures can show the parent of a compound that is named as a salt.
# Experiments:
# [1] = tested on: HepG2 2.2.15; assay: (§1) Cytotoxicity against human HepG2.2.15 cells assessed as reduction in cell viability after 6 days by XTT assay; format: cell-based; settings: hepg2 2.2.15, 144 h
# [2] = tested on: Hepatitis B virus; assay: Antiviral activity against HBV infected in human HepG2.2.15 cells assessed as inhibition of viral DNA in cell supernatant incubated for 3 days in presence of 10% FBS followed by compound treatment in absence of 10% FBS for 3 days by qRT-PCR method; format: functional, organism-based; settings: HepG2.2.15, 72 h
# In short: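 HBV assay in HepG2.2.15 cells; viral DNA quantified by qPCR after 6 days of incubation.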
# [3] = tested on: PBMC; assay: (§2) Cytotoxicity against human PBMC assessed as reduction in cell viability by XTT assay; format: cell-based
# In short: (§3)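 CC50 is the concentration in μM that reduces viability of uninfected PBMCs by 50%.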
# [4] = Therapeutic index, ratio of CC50 for human PBMC to EC50 for HIV1 infected in human PBMC; format: toxicity; settings: read-out: Ratio CC50/EC50
# In short: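 TI is the ratio of PBMC CC50 (uninfected cells, 50% viability loss) to EC50 for 50% inhibition of HIV-1, both in μM; HIV-1 activity measured as reverse transcriptase in supernatants of infected PBMCs.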
# [5] = Therapeutic index, ratio of CC50 for human HepG2.2.15 cells to EC50 for HBV infected in human HepG2.2.15 cells; format: toxicity, cell-based; settings: read-out: Ratio CC50/EC50
# [6] = tested on: Human immunodeficiency virus 1; assay: Antiviral activity against HIV1 infected in human PBMC assessed as inhibition of viral replication by measuring reverse transcriptase activity in cell supernatant preincubated with cells followed by viral infection measured after 7 days by radioactive incorporation polymerization assay; format: functional, organism-based
# In short: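 HIV-infected PBMCs; antiviral activity read as reverse transcriptase in cell supernatants; EC50 is the concentration in μM that inhibits HIV-1 by 50%.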
# [7] = as §1; format: cell-based, HepG2 2.2.15; settings: HepG2.2.15 cells
# [8] = as §2; format: cell-based; in short: as §3
# [9] = Stability in pH 7.4 phosphate buffered saline assessed as lipid adsorption on glass surface using kimax glassware measured up to 1440 mins by LC-MS analysis; format: physicochemical; settings: buffer, pH 7.4, 24 h
# [10] = Stability in pH 7.4 phosphate buffered saline assessed as lipid adsorption on glass surface using pyrex glassware measured up to 1440 mins by LC-MS analysis; format: physicochemical; settings: buffer, pH 7.4, 24 h
# [11] = Stability in pH 7.4 phosphate buffered saline assessed as lipid adsorption on glass surface using silanized glassware measured up to 1440 mins by LC-MS analysis; format: physicochemical; settings: buffer, pH 7.4, 24 h
# [12] = Half life in pH 7.4 phosphate buffered saline at 2 mg using kimax glassware by LC-MS analysis; format: physicochemical
# In short: (§4)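 Compound incubated in human serum, PBS (pH 7.4), DMEM, or carbonate/bicarbonate buffer (pH 9). Aliquots were taken at several time points over 2 h, with a final sample at 24 h, and analysed by LC-MS to follow decomposition. Half-life was derived from loss of parent over time.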
# [13] = Half life in pH 7.4 phosphate buffered saline at 2 mg by LC-MS analysis; format: physicochemical; in short: as §4
# [14] = Half life in DMEM at 2 mg using kimax glassware by LC-MS analysis; format: physicochemical; in short: as §4
# [15] = Therapeutic index, ratio of CC90 for human PBMC to EC90 for HIV1 infected in human PBMC; format: toxicity; settings: read-out: TI
# In short: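 HIV-1-infected human PBMCs; antiviral effect read as reverse transcriptase activity in culture supernatants. Toxicity measured as loss of viability in uninfected PBMCs. Index calculated as the cytotoxic concentration divided by the effective concentration at the 90% level (CC90/EC90).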
# [16] = Half life in pH 9 Sodium carbonate/bicarbonate buffer at 2 mg using kimax glassware by LC-MS analysis; format: physicochemical; in short: as §4
# [17] = Stability in pH 9 Sodium carbonate/bicarbonate buffer at 2 mg by LC-MS analysis; format: physicochemical; settings: in vitro; in short: as §4
# [18] = Half life in human plasma at 2 mg by LC-MS analysis; format: ADME, cell-free; in short: as §4
# [19] = Stability in DMEM at 2 mg by LC-MS analysis; format: physicochemical; settings: in vitro; in short: as §4
# [20] = Oral bioavailability in rat at 30 mg/kg, administered through gastric intubation by HPLC analysis; format: ADME, organism-based; settings: in vivo
# [21] = Oral bioavailability in rhesus monkey by HPLC analysis; format: ADME, organism-based, Macaca mulatta; settings: in vivo
# [22] = Oral bioavailability in mouse; format: ADME, organism-based; settings: in vivo
SMILES,EC50 [2] [µM],CC50 [3] [µM],selectivity ratio [4],selectivity ratio [5],EC50 [6] [µM],other results
CCCCCCCCCCCCSSCCOP(=O)(O)CO[C@H](C)Cn1cnc2c(N)ncnc21,1.67,25,8300,> 30,0.003,CC50 [1]: > 50 µM
CCCCCCCCCCCCCCCCSSCCOP(=O)(CO[C@H](C)Cn1cnc2c(N)ncnc21)Nc1ccccc1 (some centres undefined),–,34.2,7000,–,0.005,–
CCCCCCCCCCCCCCCCCCSSCCOP(=O)(CO[C@H](C)Cn1cnc2c(N)ncnc21)OCCSSCCCCCCCCCCCCCCCCCC,> 25,–,> 76,> 1,0.331,CC50 at 144 h [7]: > 25 µM; CC50 [8]: > 25 µM
CCCCCCCCCCCCCCCCSSCCOP(=O)(CO[C@H](C)Cn1cnc2c(N)ncnc21)OCc1ccccc1 (some centres undefined),–,41.1,2300,–,0.018,–
CCCCCCCCCCCCCCCCSSCCOP(=O)(CO[C@H](C)Cn1cnc2c(N)ncnc21)OCCC (some centres undefined),–,10.6,49,–,0.216,–
CCCCCCCCCCSSCCOP(=O)(O)CO[C@H](C)Cn1cnc2c(N)ncnc21,> 50,> 50,> 590,> 1,0.085,CC50 [1]: > 50 µM
CCCCCCCCCCSSCCOP(=O)(CO[C@H](C)Cn1cnc2c(N)ncnc21)OCCSSCCCCCCCCCC,> 100,–,> 287,> 1,0.349,CC50 at 144 h [7]: > 100 µM; CC50 [8]: > 100 µM
CCCCCCCCCCCCCCCCOCCCOC[C@H]1O[C@@H](n2ccc(=O)[nH]c2=O)[C@H](F)[C@@H]1O,–,–,–,–,–,Stability [9]: Stable; Stability [10]: Unstable; Stability [11]: Unstable
C[C@H](Cn1cnc2c(N)ncnc21)OCP(=O)(O)OCCS,41.9,> 100,–,–,–,CC50 [1]: > 100 µM
CCCCCCCCCCCCCCCCSSCCOP(=O)(CO[C@H](C)Cn1cnc2c(N)ncnc21)OCC (some centres undefined),–,36.2,104,–,0.349,–
CCCCCCCCCCCCCCCCCCSSCCOP(=O)(O)CO[C@H](C)Cn1cnc2c(N)ncnc21,0.505,6.36,11000,> 50,0.0006,CC50 [1]: > 50 µM
CCCCCCCCCCCCSSCCOP(=O)(CO[C@H](C)Cn1cnc2c(N)ncnc21)OCCSSCCCCCCCCCCCC,> 100,–,> 85,> 1,1.18,CC50 at 144 h [7]: > 100 µM; CC50 [8]: > 100 µM
CCCCCCCCCCCCCCCCSSCCOP(=O)(O)CO[C@H](C)Cn1cnc2c(N)ncnc21.N,0.02,14.3,22000,1200 to 1250,0.00065,half-life [12]: < 2 h; CC50 [1]: > 25 µM; half-life [13]: < 0.333 h; half-life [14]: < 2 h; selectivity ratio [15]: 11000; half-life [16]: < 2 h; Stability [17]: Unstable; t1/2 [18]: > 24 h; Stability [19]: Unstable
CCCCCCCCCCCCCCCCSSCCOP(=O)(CO[C@H](C)Cn1cnc2c(N)ncnc21)OCCSSCCCCCCCCCCCCCCCC,> 25,–,4,> 1,6.32,CC50 at 144 h [7]: > 25 µM; CC50 [8]: > 25 µM
CCCCCCCCCCCCCCCCSSCCOP(=O)(CO[C@H](C)Cn1cnc2c(N)ncnc21)OC (some centres undefined),–,38.2,1500,–,0.026,–
CCCCCCCCCCCCCCCCSSCCOP(=O)(CO[C@H](C)Cn1cnc2c(N)ncnc21)OCCCCCCCC (some centres undefined),–,–,> 50,–,0.911,CC50 [8]: > 50 µM
CCCCCCCCCCCCCCCCSSCCOP(=O)(CO[C@H](C)Cn1cnc2c(N)ncnc21)OCCCC (some centres undefined),–,27.9,150,–,0.19,–
CCCCCCCCCCCCCCSSCCOP(=O)(CO[C@H](C)Cn1cnc2c(N)ncnc21)OCCSSCCCCCCCCCCCCCC,> 100,–,> 529,> 1,0.189,CC50 at 144 h [7]: > 100 µM; CC50 [8]: > 100 µM
C[C@H](Cn1cnc2c(N)ncnc21)OCP(=O)(O)OCCSSCCO,11.6,> 100,> 62.1,> 8.6,1.61,CC50 [1]: > 100 µM; half-life [13]: 3.5 h; t1/2 [18]: < 0.567 h
CCCCCCCCCCCCCCSSCCOP(=O)(O)CO[C@H](C)Cn1cnc2c(N)ncnc21.N,0.444,14,28000 to 30000,> 56,0.0005,half-life [12]: < 2 h; CC50 [1]: > 25 µM; half-life [14]: < 2 h; selectivity ratio [15]: 11000; half-life [16]: < 2 h; Stability [17]: Unstable; t1/2 [18]: > 24 h; Stability [19]: Unstable
CCCCCCCCCCCCCCCCSSCCOP(=O)(CO[C@H](C)Cn1cnc2c(N)ncnc21)OCC(C)(C)C (mixture of isomers),–,> 100,> 700,–,0.14,–
Nc1ncnc2c1ncn2CCOCP(=O)(O)O [ADEFOVIR],–,–,–,–,–,bioavailability [20]: 8 to 11%; bioavailability [21]: < 1%
C[C@H](Cn1cnc2c(N)ncnc21)OCP(=O)(O)O [TENOFOVIR ANHYDROUS],–,> 100,> 300,–,0.319,bioavailability [22]: 2%
CC(C)OC(=O)OCOP(=O)(CO[C@H](C)Cn1cnc2c(N)ncnc21)OCOC(=O)OC(C)C [TENOFOVIR DISOPROXIL FUMARATE],0.34,43.7,9500,86 to 190,0.0046,CC50 at 144 h [7]: 29.2 to 64.5 µM; selectivity ratio [15]: 1300
CCCCCCCCCCCCCCCCOCCCOP(=O)(O)CO[C@H](C)Cn1cnc2c(N)ncnc21 [TENOFOVIR EXALIDEX],–,> 100,> 5000,–,0.02,–
